Test results from paper PMC3647260 (Journal of the American Heart Association: Cardiovascular …, 2013).
In brackets after ≈: the same amount, converted by molar mass. Bridge positions count the residues as written; N and C are the ends. Peptide text beside a SMILES is read from it.

Assays:
ldlr^−/− mice [1] = assay: Atherosclerotic lesions in the aortic root; type: in vivo, mouse (B6.129S7-Ldlrtm1Her/J, female); conditions: 0.4 mg/mouse i.p. 3 times daily, 4 weeks; n=5/group
Method in brief: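 Female ldlr−/− mice aged 6 weeks were fed a Western diet (21% milk fat, 0.15% cholesterol) and given peptide i.p. (0.4 or 0.7 mg in 200 μL saline every 8 or 12 h), with saline controls. Mice were saline-perfused and hearts OCT-frozen. Every other 10-μm aortic sinus section was taken (15 sections, 300 μm), baked overnight at 55°C and stained with Oil-red-O/hematoxylin. Lesion area, excluding the internal elastic lamina, was averaged per mouse.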

ChREBP = assay: Glucose-induced nuclear translocation of ChREBP in HepG2 cells; type: cell-based, human (HepG2 cells); conditions: 30 μmol/L, 24 hours; 25 mmol/L glucose + 100 nmol/L insulin after starvation; 3 experiments; P<0.05
Method in brief: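 HepG2 cells (kept in DMEM/10% FBS) were starved 24 h in DMEM with 5.5 mmol/L glucose. They were refed 25 mmol/L glucose plus 100 nmol/L insulin, with or without 30 μmol/L test compound, for 24 h. Nuclear and cytosolic extracts were prepared with phosphatase inhibitors and immunoblotted for ChREBP, with lamin loading controls for nuclear fractions.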

[2] = liver, spleen, pancreas, and lungs, ref not given; cited from earlier work
GAPDH [3] = assay: Pull-down assay, nonspecific control protein, Jurkat extract; type: binding, human (Jurkat T cells); conditions: biotinylated peptide, Jurkat whole-cell extract; immunoblot
SREBP2 [4] = assay: SREBP2 nuclear translocation in sterol-depleted HepG2 cells; type: cell-based, human (HepG2 cells); conditions: 2 hours after HPCD
Method in brief: (§1)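 HepG2 cells were sterol-depleted with hydroxypropyl-β-cyclodextrin for 15 min and rinsed. They were then incubated 2 h in DMEM/5% delipidized FBS with 10 μmol/L MG132 and 0, 10 or 30 μmol/L test compound. Nuclear and cytosolic extracts were immunoblotted for SREBPs, normalized to Lamin A/C or B (nuclear) or GAPDH/β-actin (cytosolic). Percent inhibition of nuclear translocation comes from ≥3 independent experiments.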

HDAC3 = HDAC3 in liver nuclear extracts; type: in vivo, mouse (ldlr^−/−); conditions: 8 weeks, osmotic pump, vs saline; 5 mice/group
Method in brief: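 Liver nuclear extracts came from Western diet-fed ldlr−/− mice after 8 weeks of subcutaneous osmotic pump dosing (10 mg in 100 μL water) or saline; phosphatase inhibitors were added. HDAC3 was immunoblotted and expressed as a ratio to β-actin. Groups were compared by Mann–Whitney test.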

SREBP2 [5] = assay: SREBP2 protein in liver extracts of treated mice; type: in vivo, mouse (ldlr^−/−); conditions: Western diet, osmotic pump, vs saline; P<0.05; 8 weeks in Figure 6
NPC1L1 = NPC1L1 protein in whole-cell liver extracts; type: in vivo, mouse (ldlr^−/−); conditions: 8 weeks, osmotic pump, vs saline; ratio to β actin; 4 mice/group; P<0.05
GAPDH [6] = assay: Pull-down assay, control protein, HepG2 extract; type: binding, human (HepG2 cells); conditions: biotinylated peptide, HepG2 whole-cell extract; immunoblot
Method in brief: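 HepG2 cells were serum-starved overnight in DMEM/1% FBS and lysed in binding buffer (10 mmol/L HEPES pH 7.9, 150 mmol/L NaCl, 0.1% NP-40, protease inhibitors). Biotinylated peptide (10 nmol) was incubated with 1.5 mg extract overnight at 4°C. After clearing at 16 000g, it was captured on Neutravidin beads for 4 h. Beads were washed, boiled in SDS buffer and immunoblotted for importins and GAPDH.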

[7] = Blood cell counts, blood chemistries and overt signs of toxicity; type: in vivo, mouse (ldlr^−/−)
Method in brief: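 Western diet-fed ldlr−/− mice, treated or saline controls. Complete blood counts were run by a clinical hematology laboratory, and lymphocyte subsets were measured by flow cytometry.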

[8] = system: microbial and autoimmune inflammation; conditions: ref [29]; cited from earlier work
SREBP1 [9] = assay: SREBP1 protein in liver extracts of treated mice; type: in vivo, mouse (ldlr^−/−); conditions: Western diet, osmotic pump, vs saline; P<0.05; 8 weeks in Figure 6
SREBP1 [10] = assay: SREBP1 nuclear translocation in sterol-depleted HepG2 cells; type: cell-based, human (HepG2 cells)
Method in brief: as §1

ldlr^−/− mice [11] = type: in vivo, mouse (B6.129S7-Ldlrtm1Her/J, female); conditions: 4 weeks, Western diet, osmotic pump, vs saline
Method in brief: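 Female ldlr−/− mice on a Western diet received peptide by subcutaneous osmotic pump (10 mg in 100 μL water) or saline. After an overnight fast, plasma cholesterol, triglycerides and glucose were measured at 1, 4 and 8 weeks, using a separate group of animals at each time.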

[12] = system: SREBP1 and SREBP2 and their target gene transcripts; assay: Quantitative PCR of SREBP and target gene transcripts in liver; type: in vivo, mouse (ldlr^−/−); conditions: osmotic pump, vs saline, n=5; for hmgcr (HMG-CoA reductase) mRNA in liver: P<0.005
Method in brief: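 Total liver RNA from Western diet-fed ldlr−/− mice, given peptide or saline by osmotic pump for 4 or 8 weeks, was reverse-transcribed. Transcripts were quantified by real-time PCR with TaqMan probes, using 18S […] as the invariant control.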

NOD mice = conditions: intense, short-term treatment, ref [20]; cited from earlier work
Solubility = type: physicochemical; conditions: method not given
NFκB RelA (p65) = assay: Immunoblot of phosphorylated NFκB RelA in liver extracts of treated mice; type: in vivo, mouse (ldlr^−/−); conditions: 8 weeks, Western diet, osmotic pump, vs saline; relative ratio to total RelA
[13] = ldlr^−/− mice fed a Western diet

CSCC[C@@H]1NC(=O)[C@H](CC(C)C)NC(=O)[C@H](CCCCN)NC(=O)[C@H](CCC(N)=O)NC(=O)[C@H](CCCNC(=N)N)NC(=O)[C@H](CCCCN)NC(=O)[C@H](CCCNC(=N)N)NC(=O)[C@H](CCC(N)=O)NC(=O)[C@H](C(C)C)NC(=O)[C@@H](NC(=O)[C@@H]2CCCN2C(=O)[C@H](C)NC(=O)[C@H](CC(C)C)NC(=O)[C@H](CC(C)C)NC(=O)[C@H](C)NC(=O)[C@H](CC(C)C)NC(=O)[C@H](CC(C)C)NC(=O)[C@@H](NC(=O)[C@H](C)NC(=O)[C@@H]2CCCN2C(=O)[C@H](CC(C)C)NC(=O)[C@H](CC(C)C)NC(=O)[C@H](C)NC(=O)[C@@H](NC(=O)[C@H](C)NC(=O)[C@H](C)N)C(C)C)C(C)C)CSSC[C@@H](C(=O)O)NC(=O)[C@@H]2CCCN2C1=O [cSN50.1] (H-AAVALLPAVLLALLAPCVQRKRQKLMPC-OH; disulfide 17-28)
protection from atherosclerosis, lower dose (ldlr^−/− mice [1]): not protected
attenuation of nuclear accumulation of ChREBP (ChREBP): ≈ 50%
delivery to blood cells and organs [2]: easily delivered
interaction with GAPDH (GAPDH [3]): not with the nonspecific cytoplasmic control protein GAPDH
nSREBP2 in cytosolic fraction (SREBP2 [4]; 30 μmol/L, 3 experiments): not significantly increased
precursor pSREBP2 in cytosolic fraction (SREBP2 [4]; 30 μmol/L, 3 experiments): remained unchanged
processing of SREBP precursors to nuclear (mature) forms, SREBP2 (SREBP2 [4]; cytosolic fraction): unaffected
HDAC3 nuclear content in liver (HDAC3): not significantly changed
nuclear SREBP2 protein in liver (SREBP2 [5]): reduced
precursor SREBP2 protein in liver (SREBP2 [5]): reduced
NPC1L1 protein in liver (NPC1L1): significant NTM‐induced reduction
interaction with GAPDH (GAPDH [6]): not with the control protein, GAPDH
blood cell populations and blood chemistries ([7]; 8 weeks of treatment, other than changes shown, vs control animals): did not reveal any significant changes
blood chemistries [7, 13]: normal blood chemistries
red blood cells, white blood cells, major lymphocyte subsets, blood platelets [7, 13]: no changes
other side effects ([7]; subcutaneous osmotic pumps, 8 weeks): no other side effects were observed
biomarkers (liver transaminases) in other models of liver inflammation [8]: significantly reduced
nuclear SREBP1 protein in liver (SREBP1 [9]): reduced
precursor SREBP1 protein in liver (SREBP1 [9]): reduced
precursor pSREBP1 in cytosolic fraction (SREBP1 [10]; 30 μmol/L, 2 hours after HPCD, 4 experiments): remained unchanged
nSREBP1 in cytosolic fraction (SREBP1 [10]; 30 μmol/L, 2 hours after HPCD, 4 experiments, P<0.05): significantly more
processing of SREBP precursors to nuclear (mature) forms, SREBP1 (SREBP1 [10]; 2 hours after HPCD, cytosolic fraction): unaffected
further reduction of nuclear nSREBP1 at 30 μmol/L (SREBP1 [10]; gradual sterol depletion, 24 hours, 30 vs 10 μmol/L): did not further reduce nSREBP1 in the nucleus by a significant amount
completeness of SREBP nuclear transport inhibition (SREBP1 [10]; rapid and gradual sterol depletion protocols, HepG2): did not completely reduce nuclear transport of SREBPs
concentration dependence of nSREBP1 nuclear reduction (SREBP1 [10]; rapid depletion with HPCD, 2 hours, 0, 10 or 30 μmol/L): concentration dependent
plasma ALT (alanine transaminase) (ldlr^−/− mice [11]): significantly reduced
plasma AST (aspartate transaminase) (ldlr^−/− mice [11]): significantly reduced
abcg5 transcripts in liver ([12]; 4 and 8 weeks): not reduced
abcg8 transcripts in liver ([12]; 4 and 8 weeks): not reduced
hmgcr (HMG-CoA reductase) mRNA in liver ([12]; 4 weeks): significantly decreased expression
srebf1 (SREBP1) transcripts in liver ([12]; 4 weeks, P<0.05): reduced
hmgcr (HMG-CoA reductase) mRNA in liver ([12]; 8 weeks): significantly decreased expression
acly (ATP citrate lyase) transcripts in liver ([12]; 8 weeks, P<0.05): significantly reduced
fasn1 (fatty acid synthase-1) transcripts in liver ([12]; 8 weeks, P<0.05): significantly reduced
srebf1 (SREBP1) transcripts in liver ([12]; 8 weeks, P<0.05): reduced
srebf2 (SREBP2) transcripts in liver ([12]; 8 weeks, P<0.05): reduced
suppression of diabetes, duration (NOD mice): 1 year
solubility (Solubility): 100 mg/mL (≈ 33.5 mM)
phosphorylated NFκB RelA (p65) in cytosolic and nuclear fractions of liver cells (NFκB RelA (p65)): significantly reduced
